Data as given in ChEMBL document CHEMBL4364265, “Oridonin derivatives as potential anticancer drug candidates triggering apoptosis through mitochondrial pathway in the liver cancer cells” (Eur J Med Chem, 2019).
Active and inactive are the calls of the source. No cut-off for these calls is given here.

Assays:
[1] = test system: RPMI-8226; assay: Antiproliferative activity against human RPMI8226 cells incubated for 72 hrs by CCK8 cells; type: functional, cell-based; conditions: RPMI-8226, 72 h
In short: (§1)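 CCK-8 proliferation assay. 10,000 cells per well were preincubated 24 h at 37 °C with 5% CO2, then given compound dissolved in DMSO and incubated 72 h. CCK-8 was added for 4 h and absorbance read at 450 nm. IC50 was taken from dose-response curves as mean ± SEM of at least three independent experiments, with paclitaxel as positive control. HepG2 and L-O2 were grown in DMEM/10% FBS; A549 and RPMI-8226 in RPMI 1640/10% FBS.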

[2] = test system: PLC-PRF-5; assay: Induction of cell cycle arrest in human PLC/PRF/5 cells assessed as accumulation at G1 phase at 0.5 uM incubated for 24 hrs by PI staining based flow cytometric analysis (reference value: 34.78%); type: functional
[3] = test system: PLC-PRF-5; assay: Induction of cell cycle arrest in human PLC/PRF/5 cells assessed as accumulation at G1 phase at 0.25 uM incubated for 24 hrs by PI staining based flow cytometric analysis (reference value: 34.78%); type: functional
[4] = test system: HepG2; assay: Induction of apoptosis in human HepG2 cells assessed as upregulation of cleaved caspase 3 protein expression level incubated for 24 hrs by Western blot analysis; type: functional, cell-based
In short: (§2)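 Cells were treated 24 h in DMEM with 0, 0.25, 0.5, 1.0 or 1.25 µM compound. Adherent and floating cells were lysed in RIPA on ice and protein measured by BCA. Equal protein was run on 7.5–12.5% SDS-PAGE and transferred to PVDF. Membranes were blocked in 5% milk/PBST, incubated with primary antibody overnight at 4 °C, and detected by ECL.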

[5] = test system: PLC-PRF-5; assay: Induction of apoptosis in human PLC/PRF/5 cells assessed as late apoptotic cells at 0.25 uM incubated for 24 hrs by annexin V staining based cell counting method (reference value: 4.81%); type: functional
[6] = test system: PLC-PRF-5; assay: Induction of mitochondrial membrane potential loss in human PLC/PRF/5 cell incubated for 24 hrs by JC1 staining based fluorescence microscopic method; type: functional
In short: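 Cells seeded in 12-well plates, cultured 12 h, treated 24 h (0, 0.25, 0.5, 1 µM). After a PBS wash, stained with JC-1 in medium for 20 min at 37 °C and washed three times. Red aggregate and green monomer fluorescence were imaged by fluorescence microscopy; the red/green ratio was taken; three independent experiments.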

[7] = test system: PLC-PRF-5; assay: Induction of ROS generation in human PLC/PRF/5 cells at 1 uM by DCFH-DA staining-based flow cytometric analysis relative to control; type: functional
In short: (§3)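 Cells were treated with 0, 0.25, 0.5 or 1 µM compound, stained with 10 µM DCFH-DA for 20 min at 37 °C, washed three times, resuspended in PBS and read by flow cytometry. Data are mean ± SD of three independent experiments.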

[8] = test system: PLC-PRF-5; assay: Induction of apoptosis in human PLC/PRF/5 cells assessed as live cells at 0.25 uM incubated for 24 hrs by annexin V staining based cell counting method (reference value: 88.95%); type: functional
[9] = test system: HepG2; assay: Induction of cell cycle arrest in human HepG2 cells assessed as accumulation at S phase at 0.5 uM incubated for 24 hrs by PI staining based flow cytometric analysis (reference value: 35.46%); type: functional
[10] = test system: HepG2; assay: Induction of apoptosis in human HepG2 cells assessed as early apoptotic cells at 0.5 uM incubated for 24 hrs by annexin V staining based cell counting method (reference value: 3.60%); type: functional
[11] = test system: PLC-PRF-5; assay: Induction of apoptosis in human PLC/PRF/5 cells assessed as live cells at 1 uM incubated for 24 hrs by annexin V staining based cell counting method (reference value: 88.95%); type: functional
[12] = test system: HepG2; assay: Induction of apoptosis in human HepG2 cells assessed as change in p53 protein expression level at 0.25 to 1.25 uM incubated for 24 hrs by Western blot analysis; type: functional, cell-based; in short: as §2
[13] = test system: HepG2; assay: Induction of apoptosis in human HepG2 cells assessed as early apoptotic cells at 0.25 uM incubated for 24 hrs by annexin V staining based cell counting method (reference value: 3.60%); type: functional
[14] = test system: PLC-PRF-5; assay: Induction of apoptosis in human PLC/PRF/5 cells assessed as early apoptotic cells at 1 uM incubated for 24 hrs by annexin V staining based cell counting method (reference value: 5.65%); type: functional
[15] = test system: HepG2; assay: Induction of cell cycle arrest in human HepG2 cells assessed as accumulation at G1 phase at 0.5 uM incubated for 24 hrs by PI staining based flow cytometric analysis (reference value: 37.06%); type: functional
[16] = test system: PLC-PRF-5; assay: Inhibition of colony formation in human PLC/PRF/5 cells assessed as decrease in colony size at 0.1 to 1 uM incubated for 10 days by crystal violet staining based microscopic method
[17] = test system: HepG2; assay: Induction of apoptosis in human HepG2 cells assessed as upregulation of cleaved PARP protein expression level incubated for 24 hrs by Western blot analysis; type: functional, cell-based; in short: as §2
[18] = test system: PLC-PRF-5; assay: Induction of cell cycle arrest in human PLC/PRF/5 cells assessed as accumulation at G2 phase at 0.5 uM incubated for 24 hrs by PI staining based flow cytometric analysis (reference value: 18.05%); type: functional
[19] = test system: HepG2; assay: Induction of cell cycle arrest in human HepG2 cells assessed as accumulation at G2 phase at 1 uM incubated for 24 hrs by PI staining based flow cytometric analysis (reference value: 25.55%); type: functional
[20] = test system: PLC-PRF-5; assay: Induction of cell cycle arrest in human PLC/PRF/5 cells assessed as accumulation at G2 phase at 1 uM incubated for 24 hrs by PI staining based flow cytometric analysis (reference value: 18.05%); type: functional
[21] = test system: PLC-PRF-5; assay: Induction of ROS generation in human PLC/PRF/5 cells by DCFH-DA staining-based flow cytometric analysis; type: functional, cell-based; in short: as §3
[22] = test system: HepG2; assay: Induction of ROS generation in human HepG2 cells at 1 uM by DCFH-DA staining-based flow cytometric analysis relative to control; type: functional; in short: as §3
[23] = test system: HepG2; assay: Induction of cell cycle arrest in human HepG2 cells assessed as accumulation at G1 phase at 1 uM incubated for 24 hrs by PI staining based flow cytometric analysis (reference value: 37.06%); type: functional
[24] = test system: L02; assay: Cytotoxicity against human LO2 cells incubated for 72 hrs by CCK8 cells; type: cell-based; conditions: L02, 72 h; in short: as §1
[25] = test system: PLC-PRF-5; assay: Induction of apoptosis in human PLC/PRF/5 cells assessed as necrotic cells at 0.5 uM incubated for 24 hrs by annexin V staining based cell counting method (reference value: 0.59%); type: functional
[26] = test system: PLC-PRF-5; assay: Antiproliferative activity against human PLC/PRF/5 cells incubated for 72 hrs by CCK8 cells; type: functional, cell-based; conditions: PLC-PRF-5, 72 h
[27] = test system: A549; assay: Antiproliferative activity against human A549 cells incubated for 72 hrs by CCK8 cells; type: functional, cell-based; conditions: A549, 72 h; in short: as §1
[28] = test system: HepG2; assay: Induction of apoptosis in human HepG2 cells assessed as upregulation of Bax protein expression level incubated for 24 hrs by Western blot analysis; type: functional, cell-based; in short: as §2

`C=C1C(=O)[C@]23[C@H](OC(=O)/C=C/c4ccc(OC)cc4)[C@H]1CC[C@H]2[C@@]12CO[C@]3(O)[C@@H](O)[C@@H]1C(C)(C)CC[C@@H]2O` showed an IC50 [1] of 8.56 µM, an Activity [2] of 43.49% and an Activity [3] of 37.17%. The Activity [4] was “Dose-dependent effect”, the Activity [5] was 9.14% and the Activity [6] was “Dose-dependent effect”. The “fold change (FC)” value [7] was 3, the Activity [8] was 80.53% and the Activity [9] was 34.53%. The Activity [10] was 8.95%, the Activity [11] was 33.5% and the Activity [12] was “inactive”. For the same compound, the Activity [13] was 5.3%, the Activity [14] was 29.39% and the Activity [15] was 39.07%. For the same compound, the inhibition [16] was “Active”, the Activity [17] was “Dose-dependent effect” and the Activity [18] was 13.58%. For the same compound, the Activity [19] was 22.67%, the Activity [20] was 6.11% and the Activity [21] was “Dose-dependent effect”. For the same compound, the “fold change (FC)” value [22] was 3, the Activity [23] was 42.33% and the IC50 [24] was 1.47 µM. It also gave an Activity [25] of 0.82%, an IC50 [26] of 0.78 µM and an IC50 [27] of 12 µM. For the same compound, the Activity [28] was “Dose-dependent effect”.
